Reference: ChEMBL document CHEMBL1150164, “New cytotoxic xenia diterpenoids from the Formosan soft coral Xenia umbellata” (2002)
Converted amounts (≈) assume the structure as drawn.

Legend:
Assay type in all cases: functional
Conditions in all cases: read-out: ED50 (the source's name)
A549 = experiment: Cytotoxicity against human A549 cells
Method in brief: (§1)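 In vitro cytotoxicity against cultured human tumour cell lines: A549 (lung adenocarcinoma) and HT-29 (colon adenocarcinoma), both obtained from a cell-line collection.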

HT-29 = experiment: Cytotoxicity against human HT-29 cells; method in brief: as §1
P388 = experiment: Cytotoxicity against mouse P388 cells
Method in brief: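 Murine P-388 lymphocytic leukaemia cells, supplied by an academic laboratory, were exposed to compounds in culture and cytotoxicity was measured in vitro.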

| SMILES | EC50 (A549) | EC50 (HT-29) | EC50 (P388) |
| --- | --- | --- | --- |
| C=C1CC[C@@H]2O[C@@]2(C)CC[C@H]2[C@H]1C(=O)O[C@@]2(/C=C/C=C(C)C)CO | 18.8 µg/mL (≈ 56.6 µM) | 5.33 µg/mL (≈ 16 µM) | 3.66 µg/mL (≈ 11 µM) |
| C=C1CC/C=C(\C)CC[C@@H]2/C(=C\CC3OC3(C)C)COC(=O)[C@@H]12 (stereo partly specified) | 11.2 µg/mL (≈ 35.4 µM) | 21.1 µg/mL (≈ 66.7 µM) | 2.87 µg/mL (≈ 9.07 µM) |
| C=C1CC[C@@H]2/C(=C\C=C\C(C)(C)O)COC(=O)[C@H]2C(=C)CCC1OO (stereo partly specified) | 4.77 µg/mL (≈ 13.7 µM) | 8.31 µg/mL (≈ 23.8 µM) | 0.04 µg/mL (≈ 0.115 µM) |
| C=C1CC/C=C(\C)CC[C@@H]2/C(=C\C=C\C(C)(C)O)CO[C@H](O)[C@@H]12 | 4.85 µg/mL (≈ 15.2 µM) | 12.9 µg/mL (≈ 40.5 µM) | 3.45 µg/mL (≈ 10.8 µM) |
| C=C1CC[C@@H]2O[C@@]2(C)CC[C@@H]2/C(=C\CC3OC3(C)C)COC(=O)[C@@H]12 (stereo partly specified) | 11.6 µg/mL (≈ 34.9 µM) | 7.77 µg/mL (≈ 23.4 µM) | 3.35 µg/mL (≈ 10.1 µM) |
| C=C1CC/C=C(\C)CC[C@@H]2/C(=C\C=C\C(C)(C)O)[C@@H](OC)O[C@H](OC)[C@@H]12 [XENIBECIN] | 13.4 µg/mL (≈ 37 µM) | 12.5 µg/mL (≈ 34.5 µM) | 3.96 µg/mL (≈ 10.9 µM) |
| C=C1CC[C@@H]2O[C@@]2(C)CC[C@H](/C(=C\CC2OC2(C)C)COC(C)=O)[C@H]1C(=O)OC (stereo partly specified) [XENITACIN] | 3.26 µg/mL (≈ 8.02 µM) | 1.12 µg/mL (≈ 2.76 µM) | 1.09 µg/mL (≈ 2.68 µM) |
